In paper PMC4141080 (FEBS Open Bio, 2014):

Assays:
Assay type in all cases: biochemical, Aplysia kurodai
Conditions in all cases: standard assay 37 °C; pH of kinetics not told
[1] = system: ApAGL86 (86-kDa α-glucosidase); assay: glucose release
[2] = system: ApAGL74 (74-kDa α-glucosidase); assay: glucose release
In short: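 The α-glucosidase was purified chromatographically from the ammonium sulfate (0–60%) fraction of stomach-lumen digestive fluid of sea hare. Glucose liberated from substrate was quantified with a glucose oxidase-based kit.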

[3] = system: ApAGL86 (86-kDa α-glucosidase); assay: fluorometric 4-methylumbelliferone release
In short: (§1)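 Each α-glucosidase was purified from sea hare digestive fluid. The fluid was squeezed from the stomach lumen, cut with 0–60% ammonium sulfate, then run through ion-exchange, phenyl-Sepharose, Sephacryl S-100 and Mono Q chromatography, with purity checked by SDS–PAGE. Substrate was 4-MU-α-glucoside. Released 4-methylumbelliferone was read fluorometrically (ex 365 nm, em 450 nm). One unit releases 1 μmol 4-methylumbelliferone/min at 37 °C.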

[4] = system: ApAGL74 (74-kDa α-glucosidase); assay: fluorometric 4-methylumbelliferone release
In short: as §1

| Km [1] [mM] | Km [2] [mM] | Km [3] [mM] | Km [4] [mM] | Compound |
| --- | --- | --- | --- | --- |
| 33.6 ± 1.55 | 31.7 ± 2.1 | – | – | OC[C@H]1O[C@@](CO)(O[C@H]2O[C@H](CO)[C@@H](O)[C@H](O)[C@H]2O)[C@@H](O)[C@@H]1O [Sucrose] |
| 16.5 ± 0.05 | 14.2 ± 0.9 | – | – | OC[C@H]1O[C@H](OC[C@H]2OC(O)[C@H](O)[C@@H](O)[C@@H]2O)[C@H](O)[C@@H](O)[C@@H]1O (stereo partly shown) [Isomaltose] |
| – | – | 0.412 ± 0.006 | 0.0479 ± 0.0106 | Cc1cc(=O)oc2cc(O[C@H]3O[C@H](CO)[C@@H](O)[C@H](O)[C@H]3O)ccc12 [4MU-α-glucoside] |
| – | 4.98 ± 0.06 | – | – | OC[C@H]1O[C@H](O[C@H]2[C@H](O)[C@@H](O)C(O)O[C@@H]2CO)[C@H](O)[C@@H](O)[C@@H]1O (stereo partly shown) [Maltose] |
